Measured values as given in ChEMBL document CHEMBL4814076, “Discovery of a Potent and Selective Covalent Inhibitor of Bruton's Tyrosine Kinase with Oral Anti-Inflammatory Activity” (ACS Med Chem Lett, 2021).
Calls of active or inactive are those of the source. The rule behind the calls is not given here.

Assays:
[1] = molecular target: T1, Tyrosine-protein kinase TXK (Homo sapiens, UniProt P42681); test: Inhibition of recombinant human TXK (256 to end residues) using GEEPLYWSFPAKKK as substrate incubated for 40 mins in presence of [gamma33P]ATP by scintillation counting method
T1 sequence (P42681 whole entry): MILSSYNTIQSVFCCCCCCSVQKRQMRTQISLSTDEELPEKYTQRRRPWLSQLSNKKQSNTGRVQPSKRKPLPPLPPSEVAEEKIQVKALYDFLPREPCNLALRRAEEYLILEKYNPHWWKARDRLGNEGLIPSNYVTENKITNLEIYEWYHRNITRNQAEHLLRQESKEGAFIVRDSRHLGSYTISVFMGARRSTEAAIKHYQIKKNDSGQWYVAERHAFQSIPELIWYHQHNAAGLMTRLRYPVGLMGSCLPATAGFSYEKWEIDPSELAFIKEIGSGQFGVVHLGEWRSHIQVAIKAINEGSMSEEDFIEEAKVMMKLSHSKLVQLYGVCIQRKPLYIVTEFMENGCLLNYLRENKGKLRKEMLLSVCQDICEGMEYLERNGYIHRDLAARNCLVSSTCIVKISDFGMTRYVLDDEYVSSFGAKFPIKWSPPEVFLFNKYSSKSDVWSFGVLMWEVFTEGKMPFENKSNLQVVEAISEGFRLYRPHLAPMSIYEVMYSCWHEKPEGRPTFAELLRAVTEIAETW

[2] = molecular target: Tyrosine-protein kinase Fgr (Homo sapiens, UniProt P09769); test: Inhibition of recombinant human FGR (2 to end residues) using poly(Glu, Tyr) 4:1 as substrate incubated for 40 mins in presence of [gamma33P]ATP by scintillation counting method
Chain of Tyrosine-protein kinase Fgr (P09769 whole entry): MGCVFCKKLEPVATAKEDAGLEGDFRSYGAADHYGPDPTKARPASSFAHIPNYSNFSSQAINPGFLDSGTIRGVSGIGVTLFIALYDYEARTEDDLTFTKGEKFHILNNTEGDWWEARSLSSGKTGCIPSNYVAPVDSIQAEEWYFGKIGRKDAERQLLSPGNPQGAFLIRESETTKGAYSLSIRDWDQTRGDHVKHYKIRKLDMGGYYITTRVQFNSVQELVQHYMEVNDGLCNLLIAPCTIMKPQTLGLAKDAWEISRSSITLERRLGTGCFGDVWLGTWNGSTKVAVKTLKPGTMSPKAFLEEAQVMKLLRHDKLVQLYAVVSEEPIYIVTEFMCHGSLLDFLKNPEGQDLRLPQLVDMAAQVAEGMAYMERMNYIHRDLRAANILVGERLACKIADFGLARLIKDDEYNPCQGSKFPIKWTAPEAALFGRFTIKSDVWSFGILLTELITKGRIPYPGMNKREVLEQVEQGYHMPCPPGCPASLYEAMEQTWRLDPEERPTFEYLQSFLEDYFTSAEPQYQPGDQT

[3] = molecular target: T2, Cytoplasmic tyrosine-protein kinase BMX (Homo sapiens, UniProt P51813); test: Inhibition of recombinant human full length BMX using poly(Glu, Tyr) 4:1 as substrate incubated for 40 mins in presence of [gamma33P]ATP by scintillation counting method
T2 sequence (P51813 whole entry): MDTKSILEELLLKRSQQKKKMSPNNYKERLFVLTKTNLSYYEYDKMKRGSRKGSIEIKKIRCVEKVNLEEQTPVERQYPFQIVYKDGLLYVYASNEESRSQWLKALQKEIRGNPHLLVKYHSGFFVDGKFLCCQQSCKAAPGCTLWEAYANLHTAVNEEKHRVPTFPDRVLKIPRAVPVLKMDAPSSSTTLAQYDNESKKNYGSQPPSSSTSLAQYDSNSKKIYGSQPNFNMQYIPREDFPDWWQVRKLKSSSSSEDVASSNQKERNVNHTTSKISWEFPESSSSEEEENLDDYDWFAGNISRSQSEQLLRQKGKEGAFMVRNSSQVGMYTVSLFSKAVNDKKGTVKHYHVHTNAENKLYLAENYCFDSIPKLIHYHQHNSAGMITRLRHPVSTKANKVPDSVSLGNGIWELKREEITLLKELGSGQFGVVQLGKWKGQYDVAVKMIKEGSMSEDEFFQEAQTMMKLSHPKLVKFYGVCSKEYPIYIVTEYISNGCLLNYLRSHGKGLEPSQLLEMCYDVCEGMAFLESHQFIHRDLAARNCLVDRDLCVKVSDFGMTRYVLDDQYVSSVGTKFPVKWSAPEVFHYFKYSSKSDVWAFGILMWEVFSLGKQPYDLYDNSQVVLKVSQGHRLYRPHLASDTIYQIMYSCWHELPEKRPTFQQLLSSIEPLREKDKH

Rattus norvegicus = test: Antiinflammatory activity in po dosed Wistar rat model of type-2 collagen/incomplete freund's adjuvant-induced arthritis assessed as reduction in paw inflammation administered once daily on day 9 post type-2 collagen/incomplete freund's adjuvant stimulation and treated until day 16; type: functional, organism-based; settings: dose 1-30 mg/kg, time 8.0 day
How it was run: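 Arthritis induced in female Wistar rats by collagen injection on day 0 and day 7. Compound given orally once daily from day 9 through day 16. Hind paw inflammation scored. Anti-TNFα comparator dosed at 10 mg/kg every other day.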

[4] = Tmax in Sprague-Dawley rat at 5 mg/kg, po measured upto 24 hrs by LC-MS/MS analysis; type: ADME, organism-based; settings: in vivo
How it was run: (§1)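 Rats (nonfasted; IV 1 mg/kg, PO 5 mg/kg) and dogs (fasted; IV 0.5 mg/kg, PO 2.5 mg/kg) dosed from 20% hydroxypropyl-β-cyclodextrin solution.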

[5] = Clearance in Sprague-Dawley rat at 5 mg/kg, po or 1 mg/kg, iv measured upto 24 hrs by LC-MS/MS analysis; type: ADME, organism-based; settings: in vivo; how it was run: as §1
[6] = In vivo protein occupancy at BTK in Wistar rat at 3 mg/kg, po measured after 24 hrs by ELISA relative to control; type: functional
How it was run: (§2)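 Single oral dose of 3 mg/kg in rats. BTK occupancy compared with plasma concentration over time out to 48 h.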

[7] = Oral bioavailability in Sprague-Dawley rat at 5 mg/kg measured upto 24 hrs by LC-MS/MS analysis; type: ADME, organism-based; settings: in vivo
[8] = In vivo protein occupancy at BTK in Wistar rat at 3 mg/kg, po measured after 48 hrs by ELISA relative to control; type: functional; how it was run: as §2
[9] = Clearance in Beagle dog at 2.5 mg/kg, po or 0.5 mg/kg, iv measured upto 24 hrs by LC-MS/MS analysis; type: ADME, organism-based, Canis lupus familiaris; settings: in vivo; how it was run: as §1
[10] = molecular target: Tyrosine-protein kinase BTK (Mus musculus, UniProt P35991); test: Inhibition of BTK in C57Bl/6 mouse splenocyte assessed as reduction in anti-IgM-induced CD69 expression incubated for 1 hr followed anti-IgM stimulation and measured after overnight by flow cytometry analysis; type: tissue-based
Chain of Tyrosine-protein kinase BTK (Mus musculus, UniProt P35991) (P35991 whole entry): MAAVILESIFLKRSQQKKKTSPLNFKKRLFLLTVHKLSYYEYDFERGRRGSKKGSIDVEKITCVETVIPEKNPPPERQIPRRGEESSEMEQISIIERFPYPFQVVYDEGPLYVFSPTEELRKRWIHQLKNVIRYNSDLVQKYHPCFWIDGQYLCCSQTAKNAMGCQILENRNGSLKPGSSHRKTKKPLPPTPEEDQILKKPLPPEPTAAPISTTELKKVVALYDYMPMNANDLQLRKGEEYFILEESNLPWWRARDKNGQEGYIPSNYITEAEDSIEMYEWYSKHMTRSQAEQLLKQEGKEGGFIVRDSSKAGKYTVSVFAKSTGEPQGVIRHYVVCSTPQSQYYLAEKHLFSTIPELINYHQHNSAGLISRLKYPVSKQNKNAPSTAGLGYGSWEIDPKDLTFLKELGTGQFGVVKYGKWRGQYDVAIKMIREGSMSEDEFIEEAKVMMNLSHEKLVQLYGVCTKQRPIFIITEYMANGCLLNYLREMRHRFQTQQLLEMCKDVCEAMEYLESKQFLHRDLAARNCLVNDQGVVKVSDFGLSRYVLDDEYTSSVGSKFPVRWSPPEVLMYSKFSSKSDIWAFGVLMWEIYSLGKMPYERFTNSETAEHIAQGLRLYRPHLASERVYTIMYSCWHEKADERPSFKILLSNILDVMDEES
How it was run: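 Mouse splenocytes stimulated with anti-IgM. CD69 expression measured as the read-out.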

[11] = molecular target: Tyrosine-protein kinase Lck (Homo sapiens, UniProt P06239); test: Inhibition of LCK in human CD4+ T-cells assessed as reduction in anti-CD3/anti-CD28 induced IL-2 secretion at 10 uM incubated for 60 mins followed by anti-CD3/anti-CD28 stimulation and measured after 18 hrs by ELISA; type: tissue-based; settings: CD4+ve Th, time 19.0 hrs
Chain of Tyrosine-protein kinase Lck (P06239 2-509 limits assumed): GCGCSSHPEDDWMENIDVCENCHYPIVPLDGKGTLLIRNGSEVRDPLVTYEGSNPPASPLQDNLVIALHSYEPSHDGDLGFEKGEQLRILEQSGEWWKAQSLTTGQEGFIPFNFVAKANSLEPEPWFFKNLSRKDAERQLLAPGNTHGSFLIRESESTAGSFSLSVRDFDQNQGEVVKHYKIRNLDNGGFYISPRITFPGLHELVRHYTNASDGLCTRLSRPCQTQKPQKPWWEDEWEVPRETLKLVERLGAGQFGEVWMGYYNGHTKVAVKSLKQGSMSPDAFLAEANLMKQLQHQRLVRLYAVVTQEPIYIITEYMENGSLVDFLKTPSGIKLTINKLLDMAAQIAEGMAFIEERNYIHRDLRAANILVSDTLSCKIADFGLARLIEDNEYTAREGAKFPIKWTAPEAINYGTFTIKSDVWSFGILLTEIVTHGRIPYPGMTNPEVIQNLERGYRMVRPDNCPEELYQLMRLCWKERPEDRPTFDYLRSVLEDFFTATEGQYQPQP
How it was run: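 Anti-CD3/anti-CD28 stimulation of T cells. IL-2 secretion measured with compound tested up to 10 μM. An ITK inhibitor served as positive control.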

[12] = molecular target: Tyrosine-protein kinase HCK (Homo sapiens, UniProt P08631); test: Inhibition of recombinant human HCK (230 to 497 residues) using GGMEDIYFEFMGGKKK as substrate incubated for 40 mins in presence of [gamma33P]ATP by scintillation counting method
Chain of Tyrosine-protein kinase HCK (P08631 whole entry, the tested form may be a part): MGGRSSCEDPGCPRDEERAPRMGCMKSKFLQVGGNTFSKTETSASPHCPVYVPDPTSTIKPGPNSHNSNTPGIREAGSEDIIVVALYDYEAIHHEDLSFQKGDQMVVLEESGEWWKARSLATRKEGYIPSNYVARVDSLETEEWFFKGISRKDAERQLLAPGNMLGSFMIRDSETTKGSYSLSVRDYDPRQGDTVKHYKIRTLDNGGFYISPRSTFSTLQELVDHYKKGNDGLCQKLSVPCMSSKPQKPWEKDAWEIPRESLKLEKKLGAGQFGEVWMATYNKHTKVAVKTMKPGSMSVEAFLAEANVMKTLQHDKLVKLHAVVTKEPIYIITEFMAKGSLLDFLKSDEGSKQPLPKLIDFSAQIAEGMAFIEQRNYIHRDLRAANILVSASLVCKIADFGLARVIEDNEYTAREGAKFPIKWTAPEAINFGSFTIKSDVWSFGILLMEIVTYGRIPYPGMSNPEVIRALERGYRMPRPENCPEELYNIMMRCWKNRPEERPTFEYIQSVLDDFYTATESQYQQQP

[13] = Oral bioavailability in Beagle dog at 2.5 mg/kg measured upto 24 hrs by LC-MS/MS analysis; type: ADME, organism-based, Canis lupus familiaris; settings: in vivo; how it was run: as §1
[14] = molecular target: Receptor tyrosine-protein kinase erbB-4 (Homo sapiens, UniProt Q15303); test: Inhibition of recombinant human ERBB4 (706 to 991 residues) using poly(Glu, Tyr) 4:1 as substrate incubated for 40 mins in presence of [gamma33P]ATP by scintillation counting method
Chain of Receptor tyrosine-protein kinase erbB-4 (Q15303 whole entry, the tested form may be a part): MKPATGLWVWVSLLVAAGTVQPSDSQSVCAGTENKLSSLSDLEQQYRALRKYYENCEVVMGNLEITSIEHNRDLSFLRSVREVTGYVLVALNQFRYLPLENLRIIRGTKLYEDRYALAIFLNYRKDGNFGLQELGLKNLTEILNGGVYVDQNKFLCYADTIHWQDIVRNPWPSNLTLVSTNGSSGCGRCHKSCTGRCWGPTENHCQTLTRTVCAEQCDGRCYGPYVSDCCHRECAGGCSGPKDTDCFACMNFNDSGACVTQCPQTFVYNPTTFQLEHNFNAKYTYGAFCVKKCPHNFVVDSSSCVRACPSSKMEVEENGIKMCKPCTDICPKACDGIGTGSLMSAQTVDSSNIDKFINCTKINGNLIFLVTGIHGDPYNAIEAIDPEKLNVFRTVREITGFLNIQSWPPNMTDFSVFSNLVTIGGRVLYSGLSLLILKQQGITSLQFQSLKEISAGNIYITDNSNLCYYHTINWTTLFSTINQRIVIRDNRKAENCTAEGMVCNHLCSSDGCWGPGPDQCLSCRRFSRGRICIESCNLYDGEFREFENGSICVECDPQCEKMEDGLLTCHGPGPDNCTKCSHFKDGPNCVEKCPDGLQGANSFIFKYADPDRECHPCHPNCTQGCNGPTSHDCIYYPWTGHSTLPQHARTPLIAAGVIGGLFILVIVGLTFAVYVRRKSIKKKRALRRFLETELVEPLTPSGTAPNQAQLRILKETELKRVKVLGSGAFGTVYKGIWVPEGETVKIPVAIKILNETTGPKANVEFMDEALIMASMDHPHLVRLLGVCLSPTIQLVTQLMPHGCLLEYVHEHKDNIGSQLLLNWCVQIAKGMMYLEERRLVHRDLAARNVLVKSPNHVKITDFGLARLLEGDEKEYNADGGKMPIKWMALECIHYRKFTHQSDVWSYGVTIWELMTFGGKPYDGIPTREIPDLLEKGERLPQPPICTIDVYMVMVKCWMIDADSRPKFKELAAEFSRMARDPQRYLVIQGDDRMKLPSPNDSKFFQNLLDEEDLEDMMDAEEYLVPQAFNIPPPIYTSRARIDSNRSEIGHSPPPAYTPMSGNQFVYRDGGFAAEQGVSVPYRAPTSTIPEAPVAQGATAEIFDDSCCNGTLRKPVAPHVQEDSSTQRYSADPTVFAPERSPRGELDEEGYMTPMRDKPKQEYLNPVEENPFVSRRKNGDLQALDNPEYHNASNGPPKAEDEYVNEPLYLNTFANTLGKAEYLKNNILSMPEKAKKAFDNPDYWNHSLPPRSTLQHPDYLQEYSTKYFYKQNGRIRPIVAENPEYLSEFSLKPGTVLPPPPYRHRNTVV

[15] = molecular target: Tyrosine-protein kinase BTK (Homo sapiens, UniProt Q06187); test: Inhibition of recombinant human BTK using KVEKIGEGTYGVVYK as substrate incubated for 40 mins in presence of [gamma33P]ATP by scintillation counting method
Chain of Tyrosine-protein kinase BTK (Homo sapiens, UniProt Q06187) (Q06187 whole entry): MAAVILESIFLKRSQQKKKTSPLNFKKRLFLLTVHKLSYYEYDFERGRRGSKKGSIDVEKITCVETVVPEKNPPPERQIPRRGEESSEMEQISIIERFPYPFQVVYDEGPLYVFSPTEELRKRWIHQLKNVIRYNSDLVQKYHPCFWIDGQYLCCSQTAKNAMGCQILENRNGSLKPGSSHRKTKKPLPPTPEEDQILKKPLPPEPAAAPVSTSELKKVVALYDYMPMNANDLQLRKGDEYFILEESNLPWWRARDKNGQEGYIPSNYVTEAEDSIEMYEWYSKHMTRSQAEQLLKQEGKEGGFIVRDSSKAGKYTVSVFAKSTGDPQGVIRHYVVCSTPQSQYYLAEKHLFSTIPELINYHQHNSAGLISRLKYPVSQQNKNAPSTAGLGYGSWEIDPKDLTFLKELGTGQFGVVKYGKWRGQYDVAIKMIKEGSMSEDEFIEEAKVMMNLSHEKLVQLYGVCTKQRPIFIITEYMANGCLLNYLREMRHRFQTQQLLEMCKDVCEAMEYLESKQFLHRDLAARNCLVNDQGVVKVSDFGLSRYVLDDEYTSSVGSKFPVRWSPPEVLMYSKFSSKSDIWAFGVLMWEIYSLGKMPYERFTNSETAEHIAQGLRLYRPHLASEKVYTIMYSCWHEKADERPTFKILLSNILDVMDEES

C=CC(=O)N1CC[C@@H](NC(=O)c2sc3nccc4c3c2NC(=O)N4c2ccc(Oc3ccccc3)cc2C)C1
IC50 [1]: 1770 nM
IC50 [2]: 4760 nM
IC50 [3]: 129 nM
Activity (Rattus norvegicus): Dose-Dependent Effect
Tmax [4]: 1 h
clearance [5]: 39.6 mL/min/kg
Activity [6]: 70%
bioavailability [7]: 29.7%
Activity [8]: 50%
clearance [9]: 8 mL/min/kg
IC50 [10]: 11 nM
inhibition [11]: inactive
IC50 [12]: > 30000 nM
bioavailability [13]: 68%
IC50 [14]: 377 nM
IC50 [15]: 142 nM
